Assay results taken from ChEMBL document CHEMBL1135657, “Novel dual inhibitors of AChE and MAO derived from hydroxy aminoindan and phenethylamine as potential treatment for Alzheimer's disease” (J Med Chem, 2002).
pIC50: −log10 of the molar value.

Assays:
Acetylcholinesterase [1] = target: T1, Acetylcholinesterase (Homo sapiens, UniProt P22303); test: In vitro inhibitory concentration against purified Acetylcholinesterase of human erythrocytes; value ranges from […]-[…]
Acetylcholinesterase [2] = target: T1, Acetylcholinesterase; test: In vitro inhibitory concentration against purified Acetylcholinesterase of human erythrocytes
Butyrylcholinesterase [3] = target: T2, Butyrylcholinesterase (Equus caballus, UniProt Q9N1N9); test: In vitro inhibitory concentration against Butyrylcholinesterase of horse serum; value ranges from 0.99-1.91
T2 sequence (Q9N1N9 whole entry): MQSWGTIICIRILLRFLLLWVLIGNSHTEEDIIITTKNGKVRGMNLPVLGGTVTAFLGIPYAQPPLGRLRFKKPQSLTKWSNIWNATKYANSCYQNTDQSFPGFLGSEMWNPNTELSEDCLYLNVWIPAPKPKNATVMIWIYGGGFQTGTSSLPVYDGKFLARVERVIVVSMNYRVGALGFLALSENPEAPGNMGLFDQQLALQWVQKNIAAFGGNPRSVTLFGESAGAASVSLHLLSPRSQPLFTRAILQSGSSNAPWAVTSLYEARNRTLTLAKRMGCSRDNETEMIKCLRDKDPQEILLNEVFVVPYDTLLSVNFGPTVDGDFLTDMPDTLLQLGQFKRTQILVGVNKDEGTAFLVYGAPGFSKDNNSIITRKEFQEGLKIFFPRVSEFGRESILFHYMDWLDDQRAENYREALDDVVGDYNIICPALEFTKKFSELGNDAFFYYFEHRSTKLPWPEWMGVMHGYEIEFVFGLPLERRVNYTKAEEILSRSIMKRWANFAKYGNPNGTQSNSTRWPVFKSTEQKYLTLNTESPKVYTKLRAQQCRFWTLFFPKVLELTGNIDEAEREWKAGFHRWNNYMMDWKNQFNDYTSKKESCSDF
Outline: (§1)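 Ellman assay followed, with 200 µM butyrylthiocholine as substrate. Runs were in triplicate with four-point dose-response curves. IC50 and fiducial limits came from log concentration versus % inhibition.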

Acetylcholinesterase [4] = target: T1, Acetylcholinesterase; test: In vitro inhibitory concentration against purified Acetylcholinesterase of human erythrocytes; value ranges from 1.28-3.30
Acetylcholinesterase [5] = target: T1, Acetylcholinesterase; test: In vitro inhibitory concentration against purified Acetylcholinesterase of human erythrocytes; value ranges from 33.4-148
Acetylcholinesterase [6] = target: T1, Acetylcholinesterase; test: In vitro inhibitory concentration against purified Acetylcholinesterase of human erythrocytes; value ranges from 91.8-732
[7] = target: T3, Amine oxidase [flavin-containing] B (Rattus norvegicus, UniProt P19643); test: In vitro inhibitory concentration against Monoamine oxidase B of rat brain homogenates; value ranges from 0.07-0.59; format: tissue-based
T3 sequence (P19643 whole entry): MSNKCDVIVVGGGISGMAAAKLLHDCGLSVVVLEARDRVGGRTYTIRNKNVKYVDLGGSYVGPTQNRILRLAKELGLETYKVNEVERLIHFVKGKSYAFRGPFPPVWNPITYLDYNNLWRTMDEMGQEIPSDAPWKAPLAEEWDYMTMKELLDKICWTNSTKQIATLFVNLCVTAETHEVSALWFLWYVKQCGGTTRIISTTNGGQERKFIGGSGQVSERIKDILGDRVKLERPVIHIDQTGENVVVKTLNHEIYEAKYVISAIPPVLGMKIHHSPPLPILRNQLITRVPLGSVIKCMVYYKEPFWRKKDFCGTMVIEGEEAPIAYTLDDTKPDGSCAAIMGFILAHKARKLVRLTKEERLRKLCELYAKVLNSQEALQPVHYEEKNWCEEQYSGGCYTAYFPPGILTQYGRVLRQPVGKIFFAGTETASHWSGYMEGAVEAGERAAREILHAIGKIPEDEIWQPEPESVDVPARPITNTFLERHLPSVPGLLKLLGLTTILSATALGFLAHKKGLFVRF
Outline: (§2)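 Rat brain homogenate (in 0.3 M sucrose) as enzyme source; compounds diluted 10⁻²M to 10⁻⁹M in 0.05 M phosphate buffer with 0.15 μM clorgyline; preincubated 60 min at 37 °C, then 10 μM ¹⁴C-phenylethylamine added for 20 min more; stopped with citric acid; metabolites extracted into toluene/ethyl acetate, scintillation counted; activity as % of control, tranylcypromine blank.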

Butyrylcholinesterase [8] = target: T2, Butyrylcholinesterase; test: In vitro inhibitory concentration against Butyrylcholinesterase of horse serum; value ranges from 1.38-1.65; outline: as §1
Acetylcholinesterase [9] = target: T1, Acetylcholinesterase; test: In vitro inhibitory concentration against purified Acetylcholinesterase of human erythrocytes; value ranges from 1.27-1.86
Butyrylcholinesterase [10] = target: T2, Butyrylcholinesterase; test: In vitro inhibitory concentration against Butyrylcholinesterase of horse serum; value ranges from 0.85-1.96; outline: as §1
Butyrylcholinesterase [11] = target: T2, Butyrylcholinesterase; test: In vitro inhibitory concentration against Butyrylcholinesterase of horse serum; value ranges from 2.1-4.1; outline: as §1
Acetylcholinesterase [12] = target: T1, Acetylcholinesterase; test: In vitro inhibitory concentration against purified Acetylcholinesterase of human erythrocytes; value ranges from 1.7-6.4
[13] = target: T4, Amine oxidase [flavin-containing] A (Rattus norvegicus, UniProt P21396); test: In vitro inhibitory concentration against Monoamine oxidase A of rat brain homogenates; value ranges from 260-420; format: tissue-based
T4 sequence (P21396 whole entry): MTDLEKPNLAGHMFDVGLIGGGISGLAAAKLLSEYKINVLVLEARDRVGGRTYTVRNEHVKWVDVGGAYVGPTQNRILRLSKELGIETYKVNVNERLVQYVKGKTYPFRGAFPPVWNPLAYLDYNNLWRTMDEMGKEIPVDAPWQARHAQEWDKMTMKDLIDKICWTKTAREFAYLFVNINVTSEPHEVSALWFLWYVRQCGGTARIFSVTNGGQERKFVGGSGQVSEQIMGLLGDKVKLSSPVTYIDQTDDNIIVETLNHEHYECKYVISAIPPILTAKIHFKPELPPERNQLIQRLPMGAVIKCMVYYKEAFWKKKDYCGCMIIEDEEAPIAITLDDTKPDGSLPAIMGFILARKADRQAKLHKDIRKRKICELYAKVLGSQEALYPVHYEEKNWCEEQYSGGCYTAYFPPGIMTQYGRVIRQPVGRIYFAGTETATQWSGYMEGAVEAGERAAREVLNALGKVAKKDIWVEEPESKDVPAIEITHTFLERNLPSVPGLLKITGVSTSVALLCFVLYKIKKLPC

[14] = target: T3, Amine oxidase [flavin-containing] B; test: In vitro inhibitory concentration against Monoamine oxidase B of rat brain homogenates; value ranges from 590-900
[15] = Bimolecular rate constant for carbamoylation of ACHE; format: ADME
Outline: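 Human erythrocyte AChE preincubated with inhibitor at 37 °C in 0.1 M phosphate buffer, pH 7.4, under Ellman conditions with 200 µM […]. Pseudo-first-order rate constants (k_obs) for progressive inhibition were obtained at 4-5 inhibitor concentrations. The apparent bimolecular carbamylation constant k_i was calculated from these.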

[16] = target: T3, Amine oxidase [flavin-containing] B; test: In vitro inhibitory concentration against Monoamine oxidase B of rat brain homogenates; value ranges from 0.019-0.021; format: tissue-based; outline: as §2
[17] = target: T4, Amine oxidase [flavin-containing] A; test: In vitro inhibitory concentration against Monoamine oxidase A of rat brain homogenates; value ranges from 0.005-0.010; format: tissue-based
Butyrylcholinesterase [18] = target: T2, Butyrylcholinesterase
Acetylcholinesterase [19] = target: T1, Acetylcholinesterase; test: In vitro inhibitory concentration against purified Acetylcholinesterase of human erythrocytes; value ranges from 9.8-157
Acetylcholinesterase [20] = target: T1, Acetylcholinesterase
Butyrylcholinesterase [21] = target: T2, Butyrylcholinesterase; test: In vitro inhibitory concentration against Butyrylcholinesterase of horse serum; value ranges from 4.9-11.2; outline: as §1
Acetylcholinesterase [22] = target: T1, Acetylcholinesterase; test: In vitro inhibitory concentration against purified Acetylcholinesterase of human erythrocytes; value ranges from 0.49-0.58
[23] = Pseudo-first order rate constant for carbamoylation of ACHE at 400 (uM) concentration; format: ADME
Outline: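 Pseudo-first-order rate constants kobs measured at 4-5 inhibitor concentrations following Bar-On et al. Apparent bimolecular carbamylation constant ki calculated from these.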

[24] = target: T3, Amine oxidase [flavin-containing] B; test: In vitro inhibitory concentration against Monoamine oxidase B of rat brain homogenates; format: tissue-based
Acetylcholinesterase [25] = target: T1, Acetylcholinesterase; remark: listed apart in the source
[26] = Pseudo-first order rate constant for carbamoylation of ACHE at 50 (uM) concentration; format: ADME
Outline: (§3)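 Human erythrocyte AChE, same Ellman conditions: 200 µM […], 60 min preincubation at 37 °C, 0.1 M phosphate pH 7.4. Progressive inhibition followed at 4-5 inhibitor concentrations. Pseudo-first-order k_obs (min⁻¹) derived per concentration; apparent bimolecular carbamylation constant k_i calculated from these.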

[27] = Pseudo-first order rate constant for carbamoylation of ACHE at 200 (uM) concentration; format: ADME; outline: as §3
Butyrylcholinesterase [28] = target: T2, Butyrylcholinesterase; test: In vitro inhibitory concentration against Butyrylcholinesterase of horse serum; value ranges from 1.54-2.83
[29] = Pseudo-first order rate constant for carbamoylation of ACHE at 300 (uM) concentration; format: ADME; outline: as §3
[30] = Pseudo-first order rate constant for carbamoylation of ACHE at 100 (uM) concentration; format: ADME; outline: as §3
Butyrylcholinesterase [31] = target: T2, Butyrylcholinesterase; test: In vitro inhibitory concentration against Butyrylcholinesterase of horse serum; value ranges from 0.009-0.024; outline: as §1
Acetylcholinesterase [32] = target: T1, Acetylcholinesterase; test: In vitro inhibitory concentration against purified Acetylcholinesterase of human erythrocytes; value ranges from 0.008-0.012
[33] = target: T4, Amine oxidase [flavin-containing] A; test: In vitro inhibitory concentration against Monoamine oxidase A of rat brain homogenates; value ranges from 7.6-12.5; format: tissue-based

T1 sequence (P22303 whole entry): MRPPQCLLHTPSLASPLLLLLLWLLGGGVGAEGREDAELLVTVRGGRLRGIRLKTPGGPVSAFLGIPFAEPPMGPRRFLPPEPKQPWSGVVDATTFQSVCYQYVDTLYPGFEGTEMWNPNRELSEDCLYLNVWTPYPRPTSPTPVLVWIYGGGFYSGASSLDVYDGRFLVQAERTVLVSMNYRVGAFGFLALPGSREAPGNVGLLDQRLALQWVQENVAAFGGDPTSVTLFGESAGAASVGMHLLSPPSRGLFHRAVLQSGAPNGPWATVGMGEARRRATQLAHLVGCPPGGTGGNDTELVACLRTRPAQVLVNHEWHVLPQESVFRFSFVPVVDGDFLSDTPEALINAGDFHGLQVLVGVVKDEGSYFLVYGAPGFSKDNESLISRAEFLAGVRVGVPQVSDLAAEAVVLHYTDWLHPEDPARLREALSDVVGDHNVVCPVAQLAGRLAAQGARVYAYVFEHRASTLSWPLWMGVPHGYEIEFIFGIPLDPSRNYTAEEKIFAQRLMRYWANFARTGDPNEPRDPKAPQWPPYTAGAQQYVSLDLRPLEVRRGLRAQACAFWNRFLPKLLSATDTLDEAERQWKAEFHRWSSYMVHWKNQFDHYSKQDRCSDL

SMILES: CCCNC1CCc2ccc(OC(=O)N(C)CC)cc21 (centres undefined)
- pIC50 (Acetylcholinesterase [1]): 5.44

SMILES: C#CCN(C)C1CCc2ccc(OC(=O)N(C)CC)cc21 (centres undefined)
- pIC50 (Acetylcholinesterase [2]): < 2.89

SMILES: C#CCNC1CCc2ccc(OC(=O)N(C)Cc3ccccc3)cc21 (centres undefined)
- pIC50 (Butyrylcholinesterase [3]): 5.90
- pIC50 (Acetylcholinesterase [4]): 5.75

SMILES: CCN(C)C(=O)Oc1ccc2c(c1)CC(N)CC2 (centres undefined)
- pIC50 (Acetylcholinesterase [5]): 4.10

SMILES: C#CCN(C)C(C)Cc1cccc(OC(=O)N(C)CC)c1 (centres undefined)
- pIC50 (Acetylcholinesterase [6]): 3.63
- pIC50 [7]: 7.00
- pIC50 (Butyrylcholinesterase [8]): 5.82

SMILES: CN(C)C(=O)Oc1ccc2c(c1)C(N)CCC2 (centres undefined)
- pIC50 (Acetylcholinesterase [9]): 5.83

SMILES: CNC1CCc2ccc(OC(=O)N(C)C)cc21 (centres undefined)
- pIC50 (Acetylcholinesterase [1]): 5.97
- pIC50 (Butyrylcholinesterase [10]): 6.02

SMILES: C#CCNC1CCc2cccc(OC(=O)N(C)C)c21 (centres undefined)
- pIC50 (Butyrylcholinesterase [11]): 5.55
- pIC50 (Acetylcholinesterase [12]): 5.60

SMILES: C#CCN(C)C1CCc2cccc(OC(=O)N(C)C)c21 (centres undefined)
- pIC50 [13]: 3.48
- pIC50 [14]: 3.14

SMILES: CCN(C)C(=O)Oc1cccc([C@H](C)N(C)C)c1 [RIVASTIGMINE]
- Bimolecular carbamoylation rate constant (ki) [15]: 1432 M⁻¹ min⁻¹

SMILES: C#CCNC1CCc2ccc(OC(=O)NCC)cc21 (centres undefined)
- pIC50 (Acetylcholinesterase [1]): 4.86

SMILES: CC(c1cccc(OC(=O)N(C)C)c1)N(C)C (centres undefined)
- pIC50 (Acetylcholinesterase [2]): 7.52

SMILES: C#CCN(C)[C@@H]1CCc2ccc(O)cc21
- pIC50 [16]: 7.70
- pIC50 [17]: 8.15

SMILES: C#CCN(C)C(C)Cc1cccc(OC(=O)N(C)CCC)c1 (centres undefined)
- pIC50 (Butyrylcholinesterase [18]): 4.64
- pIC50 (Acetylcholinesterase [19]): 4.48

SMILES: C#CCNC1CCc2ccc(OC(=O)N(C)c3ccc(OC)cc3)cc21 (centres undefined)
- pIC50 (Acetylcholinesterase [20]): 6.07
- pIC50 (Butyrylcholinesterase [21]): 5.19

SMILES: CCCCCCN(C)C(=O)Oc1ccc2c(c1)C(N)CC2 (centres undefined)
- pIC50 (Acetylcholinesterase [22]): 6.28

SMILES: C#CCN[C@@H]1CCc2ccc(OC(=O)N(C)CC)cc21.Cl
- K obs [23]: 52 min⁻¹
- pIC50 [24]: < 3.00
- pIC50 (Acetylcholinesterase [25]): 4.50
- K obs [26]: 16 min⁻¹
- K obs [27]: 32 min⁻¹
- pIC50 (Butyrylcholinesterase [28]): 5.70
- K obs [29]: 42 min⁻¹
- Bimolecular carbamoylation rate constant (ki) [15]: 102 M⁻¹ min⁻¹
- K obs [30]: 21 min⁻¹

SMILES: CN(C)C(=O)Oc1cccc2c1CCC2N (centres undefined)
- pIC50 [24]: < 3.00
- pIC50 (Butyrylcholinesterase [31]): 7.85
- pIC50 (Acetylcholinesterase [32]): 8.05
- pIC50 [33]: 5.01

SMILES: C#CCNC1CCc2ccc(OC(=S)N(C)CC)cc21 (centres undefined)
- pIC50 (Acetylcholinesterase [2]): < 3.30
